Assay results taken from ChEMBL document CHEMBL4196006, “Aryl thiosemicarbazones for the treatment of trypanosomatidic infections” (Eur J Med Chem, 2018).
The source made the active and inactive calls. The calls are words filed in the database; no cut-off is given here.

How the values were obtained:
Leishmania infantum [1] = assay: Antileishmanial activity against Leishmania infantum amastigote form after 72 hrs by steady-Glo reagent based assay; type: functional, organism-based
Summary of the method: (§1)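 Intramacrophage L. infantum amastigotes in THP-1-derived macrophages, tested at 50 μM or in dose-response. Plates held 72 h at 37 °C, 5% CO2. Medium was replaced by PBS, macrophages lysed, and parasites read by Steady-Glo luminescence. High-content imaging gave host cell number, infection ratio (infected/total cells) and parasites per infected cell. Values are means of at least two independent experiments.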

[2] = (§2) Cytotoxicity against human THP1 cells assessed as decrease in viable cells after 72 hrs by MTT assay; type: cell-based, THP-1; conditions: THP1 cells
Summary of the method: (§3)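 THP-1-derived macrophages exposed to compounds for 72 h, tested at 100 μM or in dose-response; viability read by MTT colorimetric assay.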

Cytochrome P450 2C9 = Cytochrome P450 2C9 (Homo sapiens, UniProt P11712); assay: Inhibition of human microsomal CYP2C9 expressed in baculovirus infected BTI-TN-5B1-4 cells incubated for 30 mins by luciferase assay
Sequence of Cytochrome P450 2C9 (P11712 whole entry): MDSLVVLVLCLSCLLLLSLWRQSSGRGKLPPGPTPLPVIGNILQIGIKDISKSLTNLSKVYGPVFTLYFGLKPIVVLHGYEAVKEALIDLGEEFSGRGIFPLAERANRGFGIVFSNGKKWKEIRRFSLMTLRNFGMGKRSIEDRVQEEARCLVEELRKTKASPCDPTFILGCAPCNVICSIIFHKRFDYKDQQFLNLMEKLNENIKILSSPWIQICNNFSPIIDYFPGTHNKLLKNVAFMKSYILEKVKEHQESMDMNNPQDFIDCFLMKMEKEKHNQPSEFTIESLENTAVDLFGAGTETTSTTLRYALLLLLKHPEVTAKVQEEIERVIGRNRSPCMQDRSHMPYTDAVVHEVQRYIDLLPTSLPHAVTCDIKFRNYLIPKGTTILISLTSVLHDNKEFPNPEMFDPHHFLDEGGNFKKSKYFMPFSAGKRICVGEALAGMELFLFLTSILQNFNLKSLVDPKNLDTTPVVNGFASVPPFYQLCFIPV

Leishmania infantum [3] = assay: Antileishmanial activity against Leishmania infantum amastigote form; type: functional, organism-based; summary of the method: as §1
Trypanosoma brucei [4] = assay: Antitrypanosomal activity against Trypanosoma brucei Lister 427 bloodstream form assessed as parasite growth inhibition at 50 uM after 72 hrs by SYBR Green assay relative to control; type: functional
Leishmania infantum [5] = assay: Antileishmanial activity against Leishmania infantum amastigote form assessed as parasite growth inhibition at 50 uM after 72 hrs by steady-Glo reagent based assay relative to control; type: functional; conditions: read-out: GI; summary of the method: as §1
Trypanosoma cruzi = assay: Antitrypanosomal activity against Trypanosoma cruzi amastigote form infected in human U2OS cells assessed as parasite growth inhibition at 50 uM after 72 hrs relative to control; type: functional; conditions: read-out: GI
Summary of the method: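 U2OS monolayers grown for 24 h, then infected with tissue-derived trypomastigotes of T. cruzi Y strain. Compounds were added 24 h after infection at 50 μM (single-point) or in dose-response, with 72 h exposure. Plates were fixed, stained and analysed by high-content imaging; activity was normalized to infected and non-infected controls. Means of at least two experiments; benznidazole as reference.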

Trypanosoma brucei [6] = assay: Antitrypanosomal activity against Trypanosoma brucei Lister 427 bloodstream form at 10 uM after 72 hrs by resazurin dye-based assay relative to control; type: functional
Trypanosoma brucei [7] = assay: Potentiation of methotrexate-induced antitrypanosomal activity against Trypanosoma brucei Lister 427 bloodstream form at 10 uM after 72 hrs by resazurin dye-based assay relative to control; type: functional
CYP1A2 = molecular target: T1, CYP1A2 (Homo sapiens, UniProt P05177); assay: Inhibition of human microsomal CYP1A2 expressed in baculovirus infected BTI-TN-5B1-4 cells at 10 uM incubated for 30 mins by luciferase assay relative to control; type: ADME
T1 sequence (P05177 whole entry): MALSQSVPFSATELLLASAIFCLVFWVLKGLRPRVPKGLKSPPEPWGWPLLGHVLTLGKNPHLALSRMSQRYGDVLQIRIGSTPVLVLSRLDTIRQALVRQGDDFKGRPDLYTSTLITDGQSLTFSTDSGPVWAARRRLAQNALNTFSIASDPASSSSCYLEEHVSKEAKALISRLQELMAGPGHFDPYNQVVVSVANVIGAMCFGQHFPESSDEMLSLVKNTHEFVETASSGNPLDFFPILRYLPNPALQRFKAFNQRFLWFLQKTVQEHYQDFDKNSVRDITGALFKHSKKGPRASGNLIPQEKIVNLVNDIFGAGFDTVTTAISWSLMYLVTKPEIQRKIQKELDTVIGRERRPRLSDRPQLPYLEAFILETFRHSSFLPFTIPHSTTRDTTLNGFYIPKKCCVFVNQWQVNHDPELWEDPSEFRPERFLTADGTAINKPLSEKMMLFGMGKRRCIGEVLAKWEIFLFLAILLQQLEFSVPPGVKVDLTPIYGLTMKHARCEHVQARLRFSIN
Summary of the method: (§4)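 CYP1A2, 2C9, 2C19, 2D6 and 3A4 in microsomes from baculovirus-infected insect cells, each with a P450-Glo luminogenic substrate. Inhibition read as loss of light; single-point at 10 μM, triplicate.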

Trypanosoma brucei [8] = assay: Potentiation of methotrexate-induced antitrypanosomal activity against Trypanosoma brucei Lister 427 bloodstream form at 10 uM after 72 hrs by resazurin dye-based assay; type: functional
hERG (KCNH2) = hERG (KCNH2) (Homo sapiens, UniProt Q12809); assay: Inhibition of human ERG at 10 uM incubated for 2 hrs by fluorescence polarisation assay relative to control
Sequence of hERG (KCNH2) (Q12809 whole entry): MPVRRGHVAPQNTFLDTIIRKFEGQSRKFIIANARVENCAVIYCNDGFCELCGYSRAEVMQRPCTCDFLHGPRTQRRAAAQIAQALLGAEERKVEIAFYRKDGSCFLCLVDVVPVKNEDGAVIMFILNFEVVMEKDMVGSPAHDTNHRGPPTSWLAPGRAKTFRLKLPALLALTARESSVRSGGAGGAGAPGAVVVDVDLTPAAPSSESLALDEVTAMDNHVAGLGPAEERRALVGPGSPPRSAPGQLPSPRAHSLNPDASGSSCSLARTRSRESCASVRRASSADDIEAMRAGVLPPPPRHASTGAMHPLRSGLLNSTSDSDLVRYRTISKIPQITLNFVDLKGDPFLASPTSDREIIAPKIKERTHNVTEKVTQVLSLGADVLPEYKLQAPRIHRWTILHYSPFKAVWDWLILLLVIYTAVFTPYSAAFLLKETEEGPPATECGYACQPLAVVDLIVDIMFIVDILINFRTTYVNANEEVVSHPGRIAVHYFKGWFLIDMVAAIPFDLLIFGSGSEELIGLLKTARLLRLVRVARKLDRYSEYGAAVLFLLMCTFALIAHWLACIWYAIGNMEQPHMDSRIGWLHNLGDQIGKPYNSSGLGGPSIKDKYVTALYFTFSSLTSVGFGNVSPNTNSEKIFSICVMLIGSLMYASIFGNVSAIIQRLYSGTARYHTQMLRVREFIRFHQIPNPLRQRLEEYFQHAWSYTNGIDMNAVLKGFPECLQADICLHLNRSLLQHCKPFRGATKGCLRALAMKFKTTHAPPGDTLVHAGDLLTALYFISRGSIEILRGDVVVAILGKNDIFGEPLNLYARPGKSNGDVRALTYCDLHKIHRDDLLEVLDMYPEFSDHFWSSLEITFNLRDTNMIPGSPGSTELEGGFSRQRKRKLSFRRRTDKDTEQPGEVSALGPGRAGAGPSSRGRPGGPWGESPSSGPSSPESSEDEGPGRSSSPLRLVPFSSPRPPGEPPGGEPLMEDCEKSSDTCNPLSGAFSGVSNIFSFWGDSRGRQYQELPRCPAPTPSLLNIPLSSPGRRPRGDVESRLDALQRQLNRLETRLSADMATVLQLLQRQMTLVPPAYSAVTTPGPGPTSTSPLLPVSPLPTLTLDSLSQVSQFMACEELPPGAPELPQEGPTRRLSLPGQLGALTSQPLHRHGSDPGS

CYP2C9 = CYP2C9 (Homo sapiens, UniProt P11712); assay: Inhibition of human microsomal CYP2C9 expressed in baculovirus infected BTI-TN-5B1-4 cells at 10 uM incubated for 30 mins by luciferase assay relative to control; type: ADME; summary of the method: as §4
Sequence of CYP2C9 (P11712 whole entry): as the sequence (P11712 whole entry) above

CYP2C19 = CYP2C19 (Homo sapiens, UniProt P33261); assay: Inhibition of human microsomal CYP2C19 expressed in baculovirus infected BTI-TN-5B1-4 cells at 10 uM incubated for 30 mins by luciferase assay relative to control; type: ADME; summary of the method: as §4
Sequence of CYP2C19 (P33261 whole entry): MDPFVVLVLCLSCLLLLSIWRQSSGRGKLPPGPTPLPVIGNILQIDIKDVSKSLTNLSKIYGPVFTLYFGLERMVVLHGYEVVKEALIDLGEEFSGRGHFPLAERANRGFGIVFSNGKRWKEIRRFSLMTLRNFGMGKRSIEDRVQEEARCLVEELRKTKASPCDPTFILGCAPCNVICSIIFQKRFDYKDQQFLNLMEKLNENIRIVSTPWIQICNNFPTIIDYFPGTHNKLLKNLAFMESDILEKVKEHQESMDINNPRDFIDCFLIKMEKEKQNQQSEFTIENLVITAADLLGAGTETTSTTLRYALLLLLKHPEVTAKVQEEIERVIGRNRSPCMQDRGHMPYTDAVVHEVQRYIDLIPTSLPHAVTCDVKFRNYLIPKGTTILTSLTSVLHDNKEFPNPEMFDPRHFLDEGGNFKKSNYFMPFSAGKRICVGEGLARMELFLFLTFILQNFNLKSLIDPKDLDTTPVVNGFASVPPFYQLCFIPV

CYP2D6 = CYP2D6 (Homo sapiens, UniProt P10635); assay: Inhibition of human microsomal CYP2D6 expressed in baculovirus infected BTI-TN-5B1-4 cells at 10 uM incubated for 30 mins by luciferase assay relative to control; type: ADME; summary of the method: as §4
Sequence of CYP2D6 (P10635 whole entry): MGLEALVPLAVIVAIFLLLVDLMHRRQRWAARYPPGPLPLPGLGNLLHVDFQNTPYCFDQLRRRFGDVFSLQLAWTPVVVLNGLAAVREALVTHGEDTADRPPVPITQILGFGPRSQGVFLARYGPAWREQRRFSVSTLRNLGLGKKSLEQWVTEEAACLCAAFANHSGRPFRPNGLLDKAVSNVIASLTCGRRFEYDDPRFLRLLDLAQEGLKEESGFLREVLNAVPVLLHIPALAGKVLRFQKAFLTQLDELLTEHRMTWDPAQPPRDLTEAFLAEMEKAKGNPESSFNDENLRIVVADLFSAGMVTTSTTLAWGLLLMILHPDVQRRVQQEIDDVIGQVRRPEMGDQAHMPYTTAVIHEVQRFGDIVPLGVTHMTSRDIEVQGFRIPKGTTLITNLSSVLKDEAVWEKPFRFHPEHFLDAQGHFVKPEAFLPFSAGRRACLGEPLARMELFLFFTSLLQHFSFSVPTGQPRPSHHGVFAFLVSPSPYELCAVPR

CYP3A4 = CYP3A4 (Homo sapiens, UniProt P08684); assay: Inhibition of human microsomal CYP3A4 expressed in baculovirus infected BTI-TN-5B1-4 cells at 10 uM incubated for 30 mins by luciferase assay relative to control; type: ADME; summary of the method: as §4
Sequence of CYP3A4 (P08684 whole entry): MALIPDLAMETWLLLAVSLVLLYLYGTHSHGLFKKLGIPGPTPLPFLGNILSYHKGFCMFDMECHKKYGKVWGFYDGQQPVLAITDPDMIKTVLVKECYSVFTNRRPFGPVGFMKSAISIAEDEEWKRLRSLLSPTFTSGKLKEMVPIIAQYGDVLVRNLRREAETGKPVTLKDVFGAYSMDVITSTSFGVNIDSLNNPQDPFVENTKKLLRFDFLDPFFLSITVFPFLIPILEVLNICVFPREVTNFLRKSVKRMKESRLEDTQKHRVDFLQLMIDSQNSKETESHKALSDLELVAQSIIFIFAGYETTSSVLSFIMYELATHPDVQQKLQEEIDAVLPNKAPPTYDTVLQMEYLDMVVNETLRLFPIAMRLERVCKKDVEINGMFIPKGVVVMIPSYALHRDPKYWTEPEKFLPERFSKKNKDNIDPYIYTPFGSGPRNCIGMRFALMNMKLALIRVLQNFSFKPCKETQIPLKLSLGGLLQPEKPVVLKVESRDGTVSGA

Aurora kinase B = Aurora kinase B (Homo sapiens, UniProt Q96GD4); assay: Inhibition of recombinant full-length human aurora B kinase expressed in baculovirus system at 10 uM using MBP as substrate incubated for 45 mins by ADP-glo kinase assay; conditions: probe MBP
Sequence of Aurora kinase B (Q96GD4 whole entry): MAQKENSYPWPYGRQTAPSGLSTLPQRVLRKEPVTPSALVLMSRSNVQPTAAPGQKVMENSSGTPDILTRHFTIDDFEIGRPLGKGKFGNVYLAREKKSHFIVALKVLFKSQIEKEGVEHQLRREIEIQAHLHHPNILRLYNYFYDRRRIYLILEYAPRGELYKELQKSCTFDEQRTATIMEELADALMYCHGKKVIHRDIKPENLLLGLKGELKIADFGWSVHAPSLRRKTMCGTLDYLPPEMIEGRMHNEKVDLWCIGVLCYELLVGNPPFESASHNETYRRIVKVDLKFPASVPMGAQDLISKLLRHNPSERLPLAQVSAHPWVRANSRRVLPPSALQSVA
Summary of the method: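 Aurora B activity measured as ADP formation via coupled luciferase ADP-Glo luminescence; single-point at 10 μM, triplicate.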

[9] = Cytotoxicity against human 786-O cells assessed as inhibition of mitochondrial viability at 10 uM after 6 hrs by CMXRos staining based assay relative to control; type: cell-based, 786-0; conditions: read-out: INH
Summary of the method: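 Mitochondrial toxicity monitored by MitoTracker Red CMXRos uptake and high-content imaging; compound at 10 μM, triplicate.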

[10] = Cytotoxicity against human THP1 cells assessed as viable cells at 100 uM after 72 hrs by MTT assay relative to control; type: cell-based, THP-1; conditions: read-out: Activity; summary of the method: as §3
[11] = Cytotoxicity against human U2OS cells assessed as viable cells at 50 uM after 72 hrs by MTT assay relative to control; type: cell-based; conditions: read-out: Activity
[12] = molecular target: T2, Pteridine reductase, putative (Trypanosoma brucei) (UniProt Q581W1); assay: Inhibition of Trypanosoma brucei PTR1 at 50 uM using H2B as substrate in presence of NADPH by photometric analysis relative to control
T2 sequence (whole entry): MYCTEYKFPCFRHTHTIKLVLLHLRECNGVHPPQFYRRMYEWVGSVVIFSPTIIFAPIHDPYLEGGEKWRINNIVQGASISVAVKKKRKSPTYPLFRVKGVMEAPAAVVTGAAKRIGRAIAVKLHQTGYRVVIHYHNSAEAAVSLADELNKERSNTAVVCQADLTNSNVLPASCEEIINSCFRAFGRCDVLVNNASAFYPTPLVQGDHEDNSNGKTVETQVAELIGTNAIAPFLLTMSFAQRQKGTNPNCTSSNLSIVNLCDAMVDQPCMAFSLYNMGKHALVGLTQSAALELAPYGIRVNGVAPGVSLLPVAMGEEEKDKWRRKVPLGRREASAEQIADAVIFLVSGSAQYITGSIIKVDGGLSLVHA

[13] = molecular target: T3, Pteridine reductase 1 (Leishmania major) (UniProt Q01782); assay: Inhibition of Leishmania major PTR1 at 50 uM using H2B as substrate in presence of NADPH by photometric analysis relative to control
T3 sequence (whole entry): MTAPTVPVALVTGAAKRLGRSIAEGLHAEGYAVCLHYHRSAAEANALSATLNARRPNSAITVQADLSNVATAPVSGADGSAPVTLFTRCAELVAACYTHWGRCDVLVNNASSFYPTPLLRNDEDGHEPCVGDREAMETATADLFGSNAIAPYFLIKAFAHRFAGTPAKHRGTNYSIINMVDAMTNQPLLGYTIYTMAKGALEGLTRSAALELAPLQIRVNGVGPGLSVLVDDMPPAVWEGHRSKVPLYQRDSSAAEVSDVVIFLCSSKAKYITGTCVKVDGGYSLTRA

A549 = assay: Cytotoxicity against human A549 cells assessed as growth inhibition at 10 uM after 48 hrs by CellTiter-Glo assay relative to control; values are per cent of control; conditions: a549, 48 h, 10 µM
[14] = Cytotoxicity against human WI38 cells assessed as growth inhibition at 10 uM after 48 hrs by CellTiter-Glo assay relative to control; values are per cent of control; conditions: WI38 cells
Trypanosoma brucei [15] = assay: Antitrypanosomal activity against Trypanosoma brucei Lister 427 bloodstream form at 4 uM after 72 hrs by resazurin dye-based assay relative to control; type: functional
THP-1 = assay: as §2; type: cell-based; conditions: thp-1, 72 h; summary of the method: as §3
Cytochrome P450 3A4 = Cytochrome P450 3A4 (Homo sapiens, UniProt P08684); assay: Inhibition of human microsomal CYP3A4 expressed in baculovirus infected BTI-TN-5B1-4 cells incubated for 30 mins by luciferase assay; type: ADME
Sequence of Cytochrome P450 3A4 (P08684 whole entry): as the sequence (P08684 whole entry) above

U2OS = assay: Cytotoxicity against human U2OS cells assessed as decrease in viable cells after 72 hrs by cell number count in anti-T. cruzi high content imaging assay; conditions: u2os, 72 h
[16] = as above; conditions: U2OS cells
[17] = Cytotoxicity against human A549 cells assessed as growth inhibition at 10 uM after 48 hrs by CellTiter-Glo assay relative to control; values are per cent of control; conditions: A549 cells
WI-38 = assay: Cytotoxicity against human WI38 cells assessed as growth inhibition at 10 uM after 48 hrs by CellTiter-Glo assay relative to control; values are per cent of control; conditions: wi-38, 48 h, 10 µM

Row | Structure (SMILES) | IC50 (Cytochrome P450 2C9) | inhibition of growth at 50 µM (Leishmania infantum [5]) | inhibition of growth at 50 µM (Trypanosoma cruzi) | Activity (Trypanosoma brucei [6]) | Activity (Trypanosoma brucei [7]) | inhibition at 0.5 h, 10 µM (CYP1A2) | PF (Trypanosoma brucei [8]) | inhibition at 2 h, 10 µM (hERG (KCNH2)) | inhibition at 0.5 h, 10 µM (CYP2C9) | inhibition at 0.5 h, 10 µM (CYP2C19) | inhibition at 0.5 h, 10 µM (CYP2D6) | inhibition at 0.5 h, 10 µM (CYP3A4) | inhibition at 0.75 h, 10 µM (Aurora kinase B) | cytotoxicity at 6 h, 10 µM [9] | viability at 72 h, 100 µM [10] | viability at 72 h, 50 µM [11] | inhibition [12] | inhibition [13] | other results
1 | C[C@@H]1[C@H](O)[C@@H](C)/C=C/C=C/C=C/C=C/C=C/C=C/C=C/[C@H](O[C@@H]2O[C@H](C)[C@@H](O)[C@H](N)[C@@H]2O)C[C@@H]2O[C@](O)(C[C@@H](O)C[C@@H](O)[C@H](O)CC[C@@H](O)C[C@@H](O)CC(=O)O[C@H]1C)C[C@H](O)[C@H]2C(=O)O [AMPHOTERICIN B] | > 100 µM |  |  |  |  |  |  |  |  |  |  |  |  |  |  |  |  |  | EC50 (Leishmania infantum [1]): 0.2 µM; CC50 at 72 h [2]: 16.9 µM; EC50 (Leishmania infantum [3]): 1.14 µM
2 | COc1cccc(OC)c1/C=N/NC(N)=S |  | 25.3% | 74.3% | 8.83% | 21.83% | 34.3% | 0.66 | -1.27% | -9.43% | -44.2% | 0.08% | -14.8% | -18.2% | -12.3% | 76.8% | 21.7% | 4.77% | 4.04% | growth inhibition (GI) (Trypanosoma brucei [4]): inactive; cell growth (% of control) (A549): 162.27%; cell growth (% of control) at 48 h, 10 µM [14]: 114%
3 | CN(Cc1cnc2nc(N)nc(N)c2n1)c1ccc(C(=O)N[C@@H](CCC(=O)O)C(=O)O)cc1 [METHOTREXATE] |  |  |  |  |  |  |  |  |  |  |  |  |  |  |  |  |  |  | Activity (Trypanosoma brucei [15]): 24.25%
4 | O=C(Cn1ccnc1[N+](=O)[O-])NCc1ccccc1 [BENZNIDAZOLE] | > 100 µM |  |  |  |  |  |  |  |  |  |  |  |  |  |  |  |  |  | CC50 (THP-1): Non-Toxic; IC50 (Cytochrome P450 3A4): 98.2 µM; CC50 (U2OS): Non-Toxic
5 | CCCCCCCCCCCCCCCCOP(=O)([O-])OCC[N+](C)(C)C [MILTEFOSINE] | > 100 µM |  |  |  |  |  |  |  |  |  |  |  |  |  |  |  |  |  | EC50 (Leishmania infantum [1]): 2.51 to 2.8 µM; CC50 at 72 h [2]: 15 µM; EC50 (Leishmania infantum [3]): 1.29 µM; CC50 at 72 h [16]: 11.5 µM
6 | CN(C)c1ccc(/C=N/N=C(/N)S)c2ccccc12 |  | 58.3% | 8.05% | 26.17% | 63.83% | 98.4% | 1.27 | 43% | 10% | 21.7% | 57.9% | 22.8% | 0.89% | -1.7% | 9.31% | 99.5% | inactive | 5.85% | inhibition of growth at 50 µM (Trypanosoma brucei [4]; Lister 427, 72 h, read-out: GI): 6.33%; cell growth (% of control) at 48 h, 10 µM [17]: 122%; cell growth (% of control) (WI-38): 162.08%
7 | NC(=S)N/N=C/c1ccccc1[N+](=O)[O-] |  | 30.6% | 27.4% | 1.5% | 29.17% | 61.6% | 1.13 | -1.03% | -4.92% | -40.6% | -2.93% | -13.9% | -22.8% | -3.98% | 59.7% | 20.4% | 14.8% | 10.6% | growth inhibition (GI) (Trypanosoma brucei [4]): inactive; cell growth (% of control) (A549): 158.95%; cell growth (% of control) at 48 h, 10 µM [14]: 120%
